Assay results taken from ChEMBL document CHEMBL1255454, “Systematic approach to optimizing specifically targeted antimicrobial peptides against Streptococcus mutans” (2010).
In brackets after ≈: the same amount, converted by molar mass. Activity calls are given as the source filed them. The calls are words filed in the database; no cut-off is given here. Square brackets hold non-standard residues; d marks the D form. Peptide text beside a SMILES is read from it. Aoc = NCCCCCCCC(=O)O

Columns and labels:
[1] = test system: Pseudomonas aeruginosa; experiment: Antimicrobial activity against Pseudomonas aeruginosa PAK after 16 to 20 hrs by broth microdilution assay; format: functional
In short: (§1)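 Broth microdilution. Twofold peptide dilutions were made in 50% BHI–50% sterile water for oral streptococci and in 1× Mueller-Hinton broth for the other bacteria. First round 500 to 0.97 µg/ml; a second round of 64 to 0.5 µg/ml was run in some cases, reporting its mode. Inoculum ~1 × 10^5 CFU/ml, 37°C for 16–20 h. Read A600; MIC taken as complete inhibition or ≥90% turbidity reduction versus peptide-free control.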

[2] = test system: Streptococcus sanguinis; experiment: Antimicrobial activity against Streptococcus sanguinis NY101 at 25 ug/ml after 30 mins by time-kill assay; format: functional, organism-based
In short: (§2)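 Time-kill. Overnight cultures were diluted in BHI to A600 0.08 and treated with peptide at 25 µg/ml for 30 s to 2 h. Aliquots were diluted 1:50 in BHI, held on ice, plated and counted after 24 h as surviving CFU/ml. Three independent experiments, mean with SD; unpaired Student t test.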

[3] = test system: Streptococcus mitis; experiment: Antimicrobial activity against Streptococcus mitis ATCC 903 at 25 ug/ml after 30 mins by time-kill assay; format: functional, organism-based; in short: as §2
[4] = test system: Staphylococcus aureus; experiment: Antimicrobial activity against methicillin-resistant Staphylococcus aureus after 16 to 20 hrs by broth microdilution assay; format: functional
In short: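 MRSA grown aerobically in BHI at 37°C. Broth microdilution: 2-fold peptide dilutions in 1× Mueller-Hinton broth, first round 500 to 0.97 µg/ml; if activity below 62.5 µg/ml, sometimes a second round at 64 to 0.5 µg/ml, reporting the mode. Inoculum ~1 × 10^5 CFU/ml, 37°C for 16-20 h. A600 read. MIC = lowest concentration giving complete inhibition or ≥90% turbidity reduction versus peptide-free control.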

[5] = test system: Streptococcus mutans; experiment: Antimicrobial activity against Streptococcus mutans UA159 at 25 ug/ml after 30 mins by time-kill assay; format: functional; in short: as §2
[6] = test system: Streptococcus mutans; experiment: Antimicrobial activity against Streptococcus mutans UA159 after 16 to 20 hrs by broth microdilution assay; format: functional; in short: as §1
[7] = test system: Streptococcus mitis; experiment: Antimicrobial activity against Streptococcus mitis ATCC 903 after 16 to 20 hrs by broth microdilution assay; format: functional; in short: as §1
[8] = test system: Streptococcus gordonii str. Challis; experiment: Antimicrobial activity against Streptococcus gordonii Challis DL1 at 25 ug/ml after 30 mins by time-kill assay; format: functional; in short: as §2
[9] = Antimicrobial activity against Streptococcus gordonii Challis DL1 after 16 to 20 hrs by broth microdilution assay; format: functional, Streptococcus gordonii str. Challis; in short: as §1
[10] = test system: Streptococcus sanguinis; experiment: Antimicrobial activity against Streptococcus sanguinis NY101 after 16 to 20 hrs by broth microdilution assay; format: functional; in short: as §1
[11] = test system: Streptococcus gordonii; experiment: Antimicrobial activity against Streptococcus gordonii assessed as inhibition of bacterial biofilm formation at 50 uM after 10 mins; format: functional
In short: (§3)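 Mixed-species biofilms were grown 24 h at 37°C anaerobically in TH with 50% filter-sterilized pooled human saliva and 1% sucrose. Inoculum: S. mutans JM11 at 1 × 10^6 CFU/well plus S. oralis, S. gordonii, S. sanguinis, S. mitis and S. salivarius at 2 × 10^5 CFU/well each. Survivors were plated on TH agar for total streptococci and on TH agar with 800 µg/ml spectinomycin for JM11. Detection limit 100 CFU/ml.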

[12] = test system: Streptococcus mutans; experiment: Antimicrobial activity against Streptococcus mutans JM11 assessed as inhibition of bacterial biofilm formation at 50 uM after 10 mins; format: functional; in short: as §3
[13] = test system: Streptococcus mutans; experiment: Antimicrobial activity against Streptococcus mutans UA159 assessed as inhibition of viability of bacterial biofilm at 25 ug/ml treated for 1 min measured after 4 hrs; format: functional
In short: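 S. mutans biofilms were seeded from overnight culture diluted 1:50 in TH broth with 0.5% sucrose, centrifuged, and grown 4 h anaerobically at 37°C. They were exposed to peptide in 1× PBS for about 1 min, washed, and given fresh TH broth without sucrose. Recovery was read as A600 after 4 h anaerobic incubation at 37°C. Three experiments; unpaired t test.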

[14] = test system: Streptococcus oralis; experiment: Antimicrobial activity against Streptococcus oralis assessed as inhibition of bacterial biofilm formation at 50 uM after 10 mins; format: functional; in short: as §3
[15] = test system: Streptococcus mitis; experiment: Antimicrobial activity against Streptococcus mitis assessed as inhibition of bacterial biofilm formation at 50 uM after 10 mins; format: functional; in short: as §3
[16] = test system: Streptococcus salivarius; experiment: Antimicrobial activity against Streptococcus salivarius assessed as inhibition of bacterial biofilm formation at 50 uM after 10 mins; format: functional; in short: as §3
[17] = test system: Streptococcus sanguinis; experiment: Antimicrobial activity against Streptococcus sanguinis assessed as inhibition of bacterial biofilm formation at 50 uM after 10 mins; format: functional; in short: as §3
[18] = test system: Streptococcus mutans; experiment: Antimicrobial activity against Streptococcus mutans UA159 assessed as inhibition of bacterial biofilm formation at 25 uM after 3 mins by fluorescence assay; format: functional
In short: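 S. mutans UA159 overnight culture was diluted 1:5,000 in TH with 1% sucrose and grown as biofilm for 24 h. Biofilms were exposed 3 min at room temperature to 25 µM fluorescein-labelled peptide in HEPES/NaHCO3/NaCl/MgCl2 buffer with 0.1% CTAB, pH 7.4, then washed twice. Green fluorescence images were taken and biofilm-associated green pixels quantified as binding intensity units.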

[19] = test system: Enterococcus faecalis; experiment: Antimicrobial activity against Enterococcus faecalis after 16 to 20 hrs by broth microdilution assay; format: functional; in short: as §1
[20] = test system: Streptococcus sobrinus; experiment: Antimicrobial activity against Streptococcus sobrinus ATCC 33478 after 16 to 20 hrs by broth microdilution assay; format: functional; in short: as §1
[21] = test system: Escherichia coli; experiment: Antimicrobial activity against Escherichia coli W3110 after 16 to 20 hrs by broth microdilution assay; format: functional; in short: as §1

Molecule | MIC [1] | Activity [2] | Activity [3] | MIC [4] | Activity [5] | MIC [6] | MIC [7] | Activity [8] | MIC [9] | MIC [10] | inhibition [13] | inhibition [11] | inhibition [12] | inhibition [14] | inhibition [15] | inhibition [18] | inhibition [16] | MIC [19] | MIC [20] | MIC [21] | also measured
CC[C@H](C)[C@H](NC(=O)[C@H](Cc1ccccc1)NC(=O)[C@H](Cc1cnc[nH]1)NC(=O)[C@H](CCCCN)NC(=O)[C@@H](NC(=O)[C@@H](N)Cc1ccccc1)[C@@H](C)CC)C(=O)N[C@@H](Cc1cnc[nH]1)C(=O)N[C@@H](CCCNC(=N)N)C(=O)N[C@@H](Cc1ccccc1)C(=O)NCCCCCCCC(=O)N[C@@H](CCCNC(=N)N)C(=O)N[C@@H](Cc1c[nH]c2ccccc12)C(=O)N[C@@H](CCCNC(=N)N)C(=O)N[C@@H](Cc1c[nH]c2ccccc12)C(=O)N[C@@H](CCCNC(=N)N)C(=O)N[C@@H](Cc1c[nH]c2ccccc12)C(=O)N[C@@H](Cc1ccccc1)C(N)=O (H-FIKHFIHRF[Aoc]RWRWRWF-NH2) | 62.5 µg/mL (≈ 24.4 µM) | Active | Active | 32 µg/mL (≈ 12.5 µM) | Active | 8 µg/mL (≈ 3.13 µM) | 16 µg/mL (≈ 6.25 µM) | Active | 32 µg/mL (≈ 12.5 µM) | 32 µg/mL (≈ 12.5 µM) |  |  |  |  |  |  |  |  |  |  | 
N=C(NCCCCCCNC(=N)NC(=N)Nc1ccc(Cl)cc1)NC(=N)Nc1ccc(Cl)cc1 [CHLORHEXIDINE] |  |  |  |  |  |  |  |  |  |  | Active |  |  |  |  |  |  |  |  |  | inhibition at 50 µM [11]: 95%; inhibition at 50 µM ([12]; JM11, 10 min): 95%; inhibition at 50 µM [14]: 95%; inhibition at 50 µM [15]: 95%; inhibition at 50 µM [16]: 95%; inhibition at 50 µM [17]: 95%
H-FIKHFIHRFGGGFKKFWKWFRRF-NH2 | 62.5 µg/mL | Active | Active | 16 µg/mL | Active | 4 µg/mL | 32 µg/mL | Active | 62.5 µg/mL | 16 µg/mL | Active | inactive | Active | inactive | inactive | Active | inactive |  |  |  | inhibition [17]: inactive
H-FIKHFIHRFGGGRWRWRWF-NH2 | 62.5 µg/mL | Active | Active | 32 µg/mL | Active | 8 µg/mL | 32 µg/mL | Active | 32 µg/mL | 32 µg/mL | Active |  | Active |  |  | Active |  |  |  |  | 
H-FIKHFIHRFSATRWRWRWF-NH2 | 62.5 µg/mL |  |  | 125 µg/mL |  | 8 µg/mL | 16 µg/mL |  | 32 µg/mL | 32 µg/mL | Active | inactive | Active | inactive | inactive | Active | inactive |  |  |  | inhibition [17]: inactive
H-FKKFWKWFRRF-NH2 | 32 µg/mL | Active | Active | 16 µg/mL | Active | 8 µg/mL | 16 µg/mL | Active | 16 µg/mL | 32 µg/mL | Active | inactive | Active | inactive | inactive | Active | inactive |  |  |  | inhibition [17]: inactive
H-LIKHILHRL-NH2 | > 500 µg/mL |  |  | > 500 µg/mL |  | 125 µg/mL | > 500 µg/mL |  | > 500 µg/mL | > 500 µg/mL |  |  |  |  |  | Active |  | > 500 µg/mL | > 500 µg/mL | > 500 µg/mL | 
H-RWRWRWF-NH2 | 32 µg/mL | Active | Active | 32 µg/mL | Active | 4 µg/mL | 32 µg/mL | Active | 32 µg/mL | 32 µg/mL | Active | inactive |  | inactive | inactive | Active | inactive |  |  |  | inhibition [17]: inactive
H-WWHSWWSTW-NH2 | > 125 µg/mL |  |  | > 125 µg/mL |  | 125 µg/mL | 125 µg/mL |  | 125 µg/mL | 125 µg/mL |  |  |  |  |  | Active |  | > 125 µg/mL | 125 µg/mL | 125 µg/mL | 
H-WWKDWWERW-NH2 | > 500 µg/mL |  |  | > 500 µg/mL |  | > 500 µg/mL | > 500 µg/mL |  | > 500 µg/mL | > 500 µg/mL |  |  |  |  |  | Active |  | > 500 µg/mL | > 500 µg/mL | > 500 µg/mL | 
H-WWQDWWNEW-NH2 | > 500 µg/mL |  |  | > 500 µg/mL |  | > 500 µg/mL | > 500 µg/mL |  | > 500 µg/mL | > 500 µg/mL |  |  |  |  |  | Active |  | > 500 µg/mL | > 500 µg/mL | > 500 µg/mL | 
H-WWSYWWTQW-NH2 | > 125 µg/mL |  |  | > 125 µg/mL |  | 125 µg/mL | 125 µg/mL |  | 125 µg/mL | 125 µg/mL |  |  |  |  |  | Active |  | > 125 µg/mL | 125 µg/mL | 125 µg/mL | 
